Source: ChEMBL document CHEMBL4024783, “Alkylated Piperazines and Piperazine-Azole Hybrids as Antifungal Agents” (J Med Chem, 2018)
In brackets after ≈: the same amount, converted by molar mass. Activity calls are given as the source filed them. No cut-off for these calls is given here.

Tests used:
Candida albicans [1] = test: Antifungal activity against Candida albicans ATCC 10231 after 48 hrs by broth dilution method; assay type: functional; details: ATCC 10231, 48 h
Candida albicans [2] = test: Antifungal activity against itraconazole and fluconazole susceptible Candida albicans ATCC MYA-2876 after 48 hrs by broth dilution method; assay type: functional; details: Candida albicans, ATCC MYA-2876, 48 h
BEAS-2B = test: Cytotoxicity against human BEAS2B cells at 7.8 ug/mL after 24 hrs by resazurin-based fluorescence assay; assay type: cell-based
Outline: (§1)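 Cells grown in DMEM with 10% FBS at 37 °C, 5% CO2, and seeded at 10000 (HEK-293) or 3000 (BEAS-2B, A549) per well. After 16 h, exposed 24 h to 0.13–31 µg/mL final in medium with 0.1–0.4% DMSO. Resazurin added for 6–10 h; fluorescence read at 560/590 nm and survival normalized to DMSO control after background subtraction. Triton X-100 12.5% v/v positive control; duplicate.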

Candida parapsilosis [3] = test: Antifungal activity against Candida parapsilosis ATCC 22019 after 48 hrs by broth dilution method; assay type: functional; details: Lodderomyces parapsilosis, ATCC 22019, 48 h
Aspergillus flavus = test: Antifungal activity against Aspergillus flavus ATCC MYA-3631 after 48 hrs by broth dilution method; assay type: functional; details: ATCC MYA-3631, 48 h
Aspergillus terreus = test: Antifungal activity against Aspergillus terreus ATCC MYA-3633 after 48 hrs by broth dilution method; assay type: functional; details: Aspergillus terreus, ATCC MYA-3633, 48 h
Outline: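 Molds tested per CLSI M38-A2. Spores were harvested from sporulating PDA cultures by filtering through glass wool and counted on a hemocytometer. Serial dilutions (0.03–31.3 µg/mL) were made in RPMI 1640 buffered to pH 7.0 with 0.165 M MOPS, final inoculum 5 × 10^5 CFU/mL.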

Pichia kudriavzevii = test: Antifungal activity against Candida krusei ATCC 6258 after 48 hrs by broth dilution method; assay type: functional; details: Pichia kudriavzevii, ATCC 6258, 48 h
Outline: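 Yeasts tested per CLSI M27-A3 with minor changes. An overnight YPD culture (35 °C, 200 rpm) was adjusted to OD600 0.12 and diluted in MOPS-buffered RPMI 1640 (pH 7.0) to a final 1–2 × 10^3 CFU/mL. Compounds 0.015–31.3 µg/mL, DMSO <1.25%.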

A549 [4] = test: Cytotoxicity against human A549 cells up to 15.5 ug/mL after 24 hrs by resazurin-based fluorescence assay; assay type: cell-based; details: a549, 24 h; outline: as §1
HEK293 = test: Cytotoxicity against HEK293 cells at 7.8 ug/mL after 24 hrs by resazurin-based fluorescence assay; assay type: cell-based; details: human, hek293, 24 h; outline: as §1
Nakaseomyces glabratus = test: Antifungal activity against Candida glabrata ATCC 2001 after 48 hrs by broth dilution method; assay type: functional, CBS 138; details: Nakaseomyces glabratus, CBS 138, 48 h
Candida albicans [5] = test: Antifungal activity against itraconazole and fluconazole resistant Candida albicans ATCC MYA-1237 after 48 hrs by broth dilution method; assay type: functional; details: Candida albicans, ATCC MYA-1237, 48 h
Outline: (§2)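 CLSI M27-A3 broth microdilution with minor modifications. Overnight YPD culture grown at 35 °C, 200 rpm, adjusted to OD600 0.12, diluted in RPMI 1640 buffered to pH 7.0 with 0.165 M MOPS to a final 1–2 × 10^3 CFU/mL. Test compounds at 0.015–31.3 µg/mL, 48 h at 35 °C, DMSO <1.25%. […] Triplicate.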

Candida albicans [6] = test: Antifungal activity against itraconazole and fluconazole resistant Candida albicans ATCC MYA-1003 after 48 hrs by broth dilution method; assay type: functional; details: Candida albicans, ATCC MYA-1003, 48 h; outline: as §2
Candida albicans [7] = test: Antifungal activity against itraconazole and fluconazole susceptible Candida albicans ATCC MYA-2310 after 48 hrs by broth dilution method; assay type: functional; details: Candida albicans, ATCC MYA-2310, 48 h
Candida albicans [8] = test: Antifungal activity against Candida albicans ATCC 64124 after 48 hrs by broth dilution method; assay type: functional; details: Candida albicans, ATCC 64124, 48 h; outline: as §2
Aspergillus nidulans [9] = test: Antifungal activity against Aspergillus nidulans ATCC 38163 after 48 hrs by broth dilution method; assay type: functional; details: Aspergillus nidulans, ATCC 38163, 48 h
Outline: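 A. nidulans run per CLSI M38-A2. PDA spores were filtered through glass wool and counted by hemocytometer. Test range 0.03–31.3 µg/mL in MOPS-buffered RPMI 1640 (pH 7.0), final 5 × 10^5 CFU/mL.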

Candida albicans [10] = test: Antifungal activity against itraconazole and fluconazole resistant Candida albicans ATCC 90819 after 48 hrs by broth dilution method; assay type: functional; details: Candida albicans, ATCC 90819, 48 h; outline: as §2
Candida albicans [11] = test: Inhibition of 14alpha-demethylase in Candida albicans ATCC 10231 assessed as total sterol levels at […] by GC-MS analysis; set-up: scale not given: the % may be the effect or the level left
Candida albicans [12] = test: Antifungal activity against Candida albicans ATCC 10231 after 48 hrs in the presence of 10% FBS by broth dilution method; assay type: functional; details: ATCC 10231, 48 h
Candida albicans [13] = test: Inhibition of 14alpha-demethylase in Candida albicans ATCC 10231 assessed as 14alpha-methyl ergosta-8,24(28)-dien-3beta,6alpha-diol levels at […] by GC-MS analysis; set-up: scale not given: the % may be the effect or the level left
Candida albicans [14] = test: Antifungal activity against Candida albicans ATCC 10231 at 3.9 ug/mL incubated for 1 hr by propidium iodide staining-based fluorescence microscopic method; assay type: functional
Outline: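 C. albicans ATCC 10231 from an overnight YPD culture (35 °C, 200 rpm) was transferred into RPMI 1640 and exposed to drug. Membrane integrity was assessed by uptake of propidium iodide under fluorescence microscopy.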

A549 [15] = test: Cytotoxicity against human A549 cells up to 7.8 ug/mL after 24 hrs by resazurin based fluorescence assay; assay type: cell-based; details: a549, 24 h; outline: as §1
Candida albicans [16] = test: Fungicidal activity against Candida albicans ATCC 10231 at 4 times MIC incubated for 24 hrs by time kill assay; assay type: functional
Outline: (§3)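 Overnight YPD cultures were diluted in RPMI 1640 to OD600 0.12–0.13; initial inoculum 1–4 × 10^5 CFU/mL. […] Shaken at 200 rpm, 35 °C, for 24 h, sampling at 0, 3, 6, 9, 12 and 24 h. Serial dilutions were plated on PDA and CFU counted; detection limit 100 CFU/mL; duplicate.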

Candida albicans [17] = test: Antibiofilm activity against voriconazole resistant Candida albicans ATCC 64124 sessile cells incubated for 24 hrs by XTT reduction assay; assay type: functional; details: ATCC 64124, 24 h
Outline: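 Strain B grown overnight in YPD broth at 35 °C, diluted to OD600 0.1 (~10^6 CFU/mL), then grown statically for 24 h at 37 °C to form biofilm. Washed with PBS, then drug in RPMI 1640 at 0.12–62.5 µg/mL for 24 h at 37 °C. Read-out: XTT 0.5 mg/mL with menadione 1 µM, 2 h, A490. SMIC50/SMIC80 are 50%/80% decreases versus drug-free biofilm. Duplicate.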

Aspergillus nidulans [18] = test: Antifungal activity against Aspergillus nidulans ATCC 38163 after 48 hrs in the presence of 10% FBS by broth dilution method; assay type: functional; details: ATCC 38163, 48 h
Candida albicans [19] = test: Inhibition of 14alpha-demethylase in Candida albicans ATCC 10231 assessed as eburicol levels at […] by GC-MS analysis; set-up: scale not given: the % may be the effect or the level left
Candida albicans [20] = test: Inhibition of 14alpha-demethylase in Candida albicans ATCC 10231 assessed as ergosterol levels at […] by GC-MS analysis; set-up: scale not given: the % may be the effect or the level left
Candida parapsilosis [21] = test: Antifungal activity against Candida parapsilosis ATCC 22019 after 48 hrs in the presence of 10% FBS by broth dilution method; assay type: functional; details: Lodderomyces parapsilosis, ATCC 22019, 48 h
[22] = Aqueous solubility of the compound; assay type: physicochemical; details: buffer
Candida parapsilosis [23] = test: Fungistatic activity against Candida parapsilosis ATCC 22019 up to 8 times MIC incubated for 24 hrs by time kill assay; assay type: functional; outline: as §3
[24] = Solubility of the compound in DMSO; assay type: physicochemical
Candida albicans [25] = test: Inhibition of 14alpha-demethylase in Candida albicans ATCC 10231 assessed as lanosterol levels at […] by GC-MS analysis; set-up: scale not given: the % may be the effect or the level left

CCCCCCCCN1CCN(CC(O)(Cn2cncn2)c2ccc(F)cc2F)CC1 (stereo unspecified)
MIC (Candida albicans [1]): 9 µM (≈ 3.92 µg/mL) | MIC (Candida albicans [2]): 71.9 µM (≈ 31.3 µg/mL) | Activity (BEAS-2B): Toxic | MIC (Candida parapsilosis [3]): 0.1 µM (≈ 0.0436 µg/mL) | MIC (Aspergillus flavus): 4.5 µM (≈ 1.96 µg/mL) | MIC (Aspergillus terreus): 9 µM (≈ 3.92 µg/mL) | MIC (Pichia kudriavzevii): 17.9 µM (≈ 7.8 µg/mL) | Activity (A549 [4]): Non-Toxic | Activity (HEK293): Toxic | MIC (Nakaseomyces glabratus): 35.8 µM (≈ 15.6 µg/mL) | MIC (Candida albicans [5]): 71.9 µM (≈ 31.3 µg/mL) | MIC (Candida albicans [6]): 2.2 to 71.9 µM (≈ 0.958 to 31.3 µg/mL) | MIC (Candida albicans [7]): > 71.9 µM | MIC (Candida albicans [8]): 71.9 µM (≈ 31.3 µg/mL) | MIC (Aspergillus nidulans [9]): 9 µM (≈ 3.92 µg/mL) | MIC (Candida albicans [10]): 35.8 µM (≈ 15.6 µg/mL)

CCCCCCCCCCN1CCN(CC(O)(Cn2cncn2)c2ccc(F)cc2F)CC1 (stereo unspecified)
MIC (Candida albicans [1]): 2.1 µM (≈ 0.974 µg/mL) | Activity (Candida albicans [11]): 2.8 to 14.4% | Activity (BEAS-2B): Toxic | MIC (Candida parapsilosis [3]): 0.03 µM (≈ 0.0139 µg/mL) | MIC (Candida albicans [12]): 0.975 µg/mL | Activity (Candida albicans [13]): 15.4% | Activity (Candida albicans [14]): inactive | Activity (A549 [15]): Non-Toxic | MIC (Aspergillus flavus): 0.5 µM (≈ 0.232 µg/mL) | Activity (Candida albicans [16]): Active | MIC (Aspergillus terreus): 2.1 µM (≈ 0.974 µg/mL) | MIC (Pichia kudriavzevii): 4.2 µM (≈ 1.95 µg/mL) | MIC50 (Candida albicans [17]): 15.6 µg/mL (≈ 33.6 µM) | MIC80 (Candida albicans [17]): 62.5 µg/mL (≈ 135 µM) | Activity (HEK293): Toxic | MIC (Nakaseomyces glabratus): > 67.5 µM | MIC (Candida albicans [5]): 16.8 µM (≈ 7.79 µg/mL) | MIC (Candida albicans [6]): 8.4 µM (≈ 3.89 µg/mL) | MIC (Candida albicans [7]): 16.8 µM (≈ 7.79 µg/mL) | MIC (Aspergillus nidulans [18]): 0.975 µg/mL | Activity (Candida albicans [19]): 1.25% | Activity (Candida albicans [20]): 30.1% | MIC (Candida parapsilosis [21]): 0.06 µg/mL | MIC (Candida albicans [8]): 8.4 µM (≈ 3.89 µg/mL) | solubility [22]: Soluble | Activity (Candida parapsilosis [23]): Active | solubility [24]: Soluble | Activity (Candida albicans [25]): 33.4% | MIC (Aspergillus nidulans [9]): 2.1 µM (≈ 0.974 µg/mL) | MIC (Candida albicans [10]): 8.4 µM (≈ 3.89 µg/mL)
